Assay results as given in article PMC10963326 (Heliyon, 2024).

Key:
[1] = target: human thrombin (Homo sapiens, UniProt P00734); assay: Direct inhibition of human thrombin, chromogenic substrate; format: biochemical; conditions: highest concentration tested of 600 μM, data not shown
Procedure, shortened: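 Thrombin 6 nM final in 20 mM Tris-HCl pH 7.4, 100 mM NaCl, 2.5 mM CaCl2, 0.1% PEG8000, with or without 0.02% Tween80, at 25 or 37 °C. Test compound (DMSO vehicle) added, then either 10 min preincubation or none. Spectrozyme TH at 50 μM final; initial A405 rate. Residual activity was the ratio to the no-compound rate, fitted to a logistic equation for IC50, HS and ΔY.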

[2] = target: thrombin exosite 1; conditions: binding to exosite 1 ref 21; cited from earlier work

CCCCCCCCCCCCOS(=O)(=O)[O-].[Na+] [sodium dodecyl sulfate]
inhibition of thrombin [1]: did not inhibit

[5 F]-Hir-(54–65)-(SO3^−) [HirP]
Kd [2]: 28 nM
